How the values were obtained:
[1] = target: T1, Alpha-1D adrenergic receptor (Rattus norvegicus) (UniProt P23944); test: Antagonist activity at alpha1D-adrenoceptor in Wistar rat thoracic aorta assessed as inhibition of (-)-NE-induced contractions preincubated for 60 mins before (-)-NE challenge measured after 1 hr in presence of normetanephrine hydrochloride and (+/-)-propranolol hydrochloride
T1 sequence (whole entry): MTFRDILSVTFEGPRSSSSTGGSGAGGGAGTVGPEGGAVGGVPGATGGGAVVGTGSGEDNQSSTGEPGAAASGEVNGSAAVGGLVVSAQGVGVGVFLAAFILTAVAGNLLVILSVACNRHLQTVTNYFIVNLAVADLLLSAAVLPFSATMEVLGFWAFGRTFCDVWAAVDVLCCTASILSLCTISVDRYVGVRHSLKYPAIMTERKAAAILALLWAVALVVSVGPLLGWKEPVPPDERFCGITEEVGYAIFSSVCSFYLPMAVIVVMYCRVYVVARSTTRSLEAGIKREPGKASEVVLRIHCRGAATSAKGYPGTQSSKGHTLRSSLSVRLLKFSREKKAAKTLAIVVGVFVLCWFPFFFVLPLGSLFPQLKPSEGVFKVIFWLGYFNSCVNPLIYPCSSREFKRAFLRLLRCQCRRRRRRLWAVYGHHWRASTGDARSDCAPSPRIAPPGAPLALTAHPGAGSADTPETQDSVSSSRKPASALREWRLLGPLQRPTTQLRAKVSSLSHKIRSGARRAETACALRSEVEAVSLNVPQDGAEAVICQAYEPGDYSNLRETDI
Summary of the method: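 Male Wistar rat thoracic aorta strips, endothelium rubbed off and checked by loss of 100 µM acetylcholine relaxation after 1 µM (-)-NE contraction. Krebs solution, 1 g tension, at least 2 h equilibration. Isometric cumulative (-)-NE curves at 1 h intervals; third used as control, fourth after 60 min antagonist. pKB from the ED50 dose ratio. Mean ± SE, 4-5 experiments.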

[2] = target: T2, Alpha-1B adrenergic receptor (Homo sapiens, UniProt P35368); test: Displacement of [3H]prazosin from human alpha1B-adrenoceptor expressed in CHO cell membranes measured after 30 mins
T2 sequence (P35368 whole entry): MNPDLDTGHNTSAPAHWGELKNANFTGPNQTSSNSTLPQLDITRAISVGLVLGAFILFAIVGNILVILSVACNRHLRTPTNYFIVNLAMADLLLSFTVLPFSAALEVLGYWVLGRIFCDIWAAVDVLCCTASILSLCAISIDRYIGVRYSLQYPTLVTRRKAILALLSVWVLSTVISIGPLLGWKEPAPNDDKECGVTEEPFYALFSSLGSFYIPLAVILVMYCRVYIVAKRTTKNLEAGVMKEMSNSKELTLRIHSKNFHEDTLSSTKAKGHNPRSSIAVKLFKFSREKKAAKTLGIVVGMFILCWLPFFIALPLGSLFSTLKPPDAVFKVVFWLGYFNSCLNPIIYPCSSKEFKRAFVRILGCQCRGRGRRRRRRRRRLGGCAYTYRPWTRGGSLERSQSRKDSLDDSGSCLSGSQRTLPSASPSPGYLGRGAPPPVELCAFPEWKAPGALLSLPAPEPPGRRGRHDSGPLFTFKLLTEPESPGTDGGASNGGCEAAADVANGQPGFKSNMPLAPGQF
Summary of the method: (§1)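 Membranes (30 µg protein) from stably transfected CHO cells, each expressing one human α1 subtype, incubated 30 min at 25 °C in 50 mM Tris-HCl pH 7.4 with 0.1-0.4 nM [3H]prazosin and competitor 1 pM-10 µM. Nonspecific binding defined with 10 µM phentolamine. Filtration over PEI-treated filters. Ki from IC50 via Cheng-Prusoff; 2-3 experiments in triplicate.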

[3] = target: T3, Alpha-1B adrenergic receptor (Rattus norvegicus, UniProt P15823); test: Antagonist activity at alpha1B-adrenoceptor in Wistar rat spleen assessed as inhibition of phenylphrine-induced contractions measured after 30 mins in presence of (+/-)-propranolol hydrochloride; settings: 0.5 h
T3 sequence (P15823 whole entry): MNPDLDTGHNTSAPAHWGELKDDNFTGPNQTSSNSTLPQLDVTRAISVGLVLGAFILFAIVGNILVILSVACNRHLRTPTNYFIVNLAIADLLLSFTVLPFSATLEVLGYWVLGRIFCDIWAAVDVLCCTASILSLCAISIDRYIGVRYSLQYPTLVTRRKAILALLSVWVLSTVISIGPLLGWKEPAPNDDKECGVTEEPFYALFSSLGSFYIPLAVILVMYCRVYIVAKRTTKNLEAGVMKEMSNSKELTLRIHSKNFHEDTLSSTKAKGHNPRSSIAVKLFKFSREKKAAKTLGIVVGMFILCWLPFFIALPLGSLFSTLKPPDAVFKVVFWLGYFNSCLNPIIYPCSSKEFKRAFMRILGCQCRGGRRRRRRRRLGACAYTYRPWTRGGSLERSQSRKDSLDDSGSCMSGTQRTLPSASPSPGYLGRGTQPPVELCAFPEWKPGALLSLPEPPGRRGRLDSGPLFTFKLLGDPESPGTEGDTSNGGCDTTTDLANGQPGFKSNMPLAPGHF
Summary of the method: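 Male Wistar rat spleen strips in Krebs-type solution at 37 °C with (±)-propranolol 4 µM, under 1 g resting tension, equilibrated 2 h. Cumulative isometric phenylephrine curves at 30 min intervals; first discarded, second used as control, then a curve after 30 min antagonist incubation. pKB = log(DR-1) - log[B] from ED50 ratio. Mean ± SE, 4-5 experiments.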

[4] = target: T4, Alpha-1D adrenergic receptor (Homo sapiens, UniProt P25100); test: Displacement of [3H]prazosin from human alpha1D-adrenoceptor expressed in CHO cell membranes measured after 30 mins; summary of the method: as §1
T4 sequence (P25100 whole entry): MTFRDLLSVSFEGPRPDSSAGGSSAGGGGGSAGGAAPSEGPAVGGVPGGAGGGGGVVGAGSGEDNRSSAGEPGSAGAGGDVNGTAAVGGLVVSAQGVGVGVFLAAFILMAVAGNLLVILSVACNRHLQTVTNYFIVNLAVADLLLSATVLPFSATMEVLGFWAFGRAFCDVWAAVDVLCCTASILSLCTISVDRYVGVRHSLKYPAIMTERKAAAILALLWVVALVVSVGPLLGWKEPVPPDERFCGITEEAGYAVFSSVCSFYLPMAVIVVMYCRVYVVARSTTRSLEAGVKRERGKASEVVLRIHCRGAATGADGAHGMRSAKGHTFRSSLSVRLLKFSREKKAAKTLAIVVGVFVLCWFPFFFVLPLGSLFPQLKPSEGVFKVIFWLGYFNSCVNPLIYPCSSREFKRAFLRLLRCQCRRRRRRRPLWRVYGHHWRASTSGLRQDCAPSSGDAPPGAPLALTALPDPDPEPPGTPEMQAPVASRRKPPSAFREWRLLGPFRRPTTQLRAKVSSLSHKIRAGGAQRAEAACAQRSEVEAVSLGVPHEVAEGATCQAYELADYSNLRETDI

[5] = target: T5, Alpha-1A adrenergic receptor (Rattus norvegicus) (UniProt P43140); test: Antagonist activity at alpha1A-adrenoceptor in Wistar rat prostatic vas deference assessed as inhibition of (-)-NE-induced contractions preincubated for 60 mins before (-)-NE challenge measured after 45 mins
T5 sequence (whole entry): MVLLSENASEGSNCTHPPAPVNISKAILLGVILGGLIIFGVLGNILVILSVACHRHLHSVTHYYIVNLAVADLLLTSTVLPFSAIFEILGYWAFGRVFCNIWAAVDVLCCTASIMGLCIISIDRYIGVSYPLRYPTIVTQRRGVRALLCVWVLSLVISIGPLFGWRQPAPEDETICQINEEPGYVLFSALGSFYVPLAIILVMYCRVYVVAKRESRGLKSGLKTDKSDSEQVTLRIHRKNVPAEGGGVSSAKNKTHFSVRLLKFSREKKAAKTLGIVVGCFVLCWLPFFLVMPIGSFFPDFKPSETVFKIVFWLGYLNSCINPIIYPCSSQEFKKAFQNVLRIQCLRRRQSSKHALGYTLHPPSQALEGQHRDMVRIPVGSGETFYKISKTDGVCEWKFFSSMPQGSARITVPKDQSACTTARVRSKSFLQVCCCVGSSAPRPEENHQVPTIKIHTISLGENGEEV
Summary of the method: (§2)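 Male Wistar rats (275-300 g); prostatic vas deferens segments (2 cm) under 0.35 g tension at 37 °C in Tyrode with cocaine, aerated 5% CO2/95% O2. Tissue primed twice with 10 µM (-)-NE, then a cumulative isotonic (-)-NE curve. Antagonist equilibrated 60 min before a repeat curve. Line 1 gives pKB = log(DR-1) - log[B] at one or two concentrations; line 4 gives pA2 from Schild plot, slope constrained to -1. Mean ± SE, 4-5 experiments.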

[6] = target: T6, Alpha-1A adrenergic receptor (Homo sapiens, UniProt P35348); test: Displacement of [3H]prazosin from human alpha1A-adrenoceptor expressed in CHO cell membranes measured after 30 mins; summary of the method: as §1
T6 sequence (P35348 whole entry): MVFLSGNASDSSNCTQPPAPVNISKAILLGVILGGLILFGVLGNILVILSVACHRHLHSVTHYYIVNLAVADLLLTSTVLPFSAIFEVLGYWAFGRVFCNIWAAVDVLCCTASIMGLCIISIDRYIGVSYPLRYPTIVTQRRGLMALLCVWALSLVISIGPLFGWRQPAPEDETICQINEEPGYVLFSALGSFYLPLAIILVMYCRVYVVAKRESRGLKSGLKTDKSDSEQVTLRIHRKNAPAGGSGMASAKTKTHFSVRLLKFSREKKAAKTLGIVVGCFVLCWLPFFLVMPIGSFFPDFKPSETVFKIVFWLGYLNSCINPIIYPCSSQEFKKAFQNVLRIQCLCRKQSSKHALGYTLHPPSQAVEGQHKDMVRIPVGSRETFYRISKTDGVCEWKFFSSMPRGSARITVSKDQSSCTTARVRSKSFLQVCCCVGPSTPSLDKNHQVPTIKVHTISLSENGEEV

[7] = target: T7, Alpha-1A adrenergic receptor (Rattus norvegicus, UniProt P43140); test: Competitive antagonist activity at alpha1A-adrenoceptor in Wistar rat prostatic vas deference assessed as inhibition of (-)-NE-induced contractions preincubated for 60 mins before (-)-NE challenge measured after 45 mins by Schild plot analysis; settings: read-out: pA2 (converted); summary of the method: as §2
T7 sequence (P43140 whole entry): T5 sequence (whole entry)

Structure (SMILES)	pKb [1]	Ki [2]	pKb [3]	Ki [4]	pKb [5]	Ki [6]	Kb [7]
COc1ccc(CCN2CCN(c3ccccc3OC(C)C)CC2)cc1OC	9.12	10.5 nM	8.74	1.35 nM	9.55	2 nM	–
COc1cccc(CCN2CCN(c3ccccc3OC(C)C)CC2)c1	9.46	13.8 nM	8.92	1.32 nM	8.87	2.75 nM	–
CCOc1ccccc1N1CCN(CCc2cccc(OC)c2)CC1	8.11	25.1 nM	8.13	2.57 nM	8.39	2.95 nM	–
COc1ccccc1N1CCN(CCc2ccc3c(c2)OCO3)CC1	8.57	5.25 nM	8.11	1.26 nM	8.47	3.47 nM	–
CCOc1ccccc1N1CCN(CCc2ccc3c(c2)OCO3)CC1	8.84	5.37 nM	8.85	1.51 nM	9.09	1.12 nM	–
CCOc1ccccc1N1CCN(CCc2ccc(OC)cc2)CC1	8.23	10.2 nM	7.91	1.35 nM	8.89	1.12 nM	–
CC(C)Oc1ccccc1N1CCN(CCc2ccc3c(c2)OCO3)CC1	8.33	12.9 nM	8.03	1.74 nM	8.27	0.389 nM	4.17 nM
CC(C)Oc1ccccc1N1CCN(CCc2ccccc2)CC1	8.59	77.6 nM	7.94	4.57 nM	8.29	5.01 nM	–
CCOc1ccccc1N1CCN(CCc2ccc(OC)c(OC)c2)CC1	8.79	15.8 nM	8.89	0.603 nM	9.1	2.09 nM	–
COc1ccccc1N1CCN(CCc2ccccc2)CC1	8.5	91.2 nM	7.82	16.6 nM	7.76	31.6 nM	–
COc1ccc(CCN2CCN(c3ccccc3OC(C)C)CC2)cc1	–	14.8 nM	–	3.09 nM	–	2.24 nM	–

Reference: ChEMBL document CHEMBL3867431, “Synthesis and structure-activity relationships of novel arylpiperazines as potent antagonists of α1-adrenoceptor” (Eur J Med Chem, 2016)
